# How the values were obtained:
# [1] = Inhibition of recombinant SPM-1 (unknown origin) expressed in Escherichia coli BL21 (DE3) cells using FC4 as substrate assessed as residual activity at 1 mM preincubated for 10 mins prior to substrate addition by fluorescence-based assay relative to control
# Summary of the method: (§1)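 Mature SPM-1, E. coli codon-optimized, with N-terminal His6 tag cleavable by 3C protease, was expressed from pOPINF in E. coli BL21(DE3) pLysS in 2TY and purified to >95%. […] Fluorescence was read at λex 380/λem 460 nm and residual activity calculated.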
# [2] = system: BL21-DE3; test: Inhibition of recombinant SPM-1 (unknown origin) expressed in Escherichia coli BL21 (DE3) cells using FC4 as substrate assessed as residual activity at 200 uM preincubated for 10 mins prior to substrate addition by fluorescence-based assay relative to control; summary of the method: as §1
# [3] = system: BL21-DE3
# [4] = system: BL21-DE3; remark: listed apart in the source
# [5] = system: BL21-DE3; remark: listed apart in the source
# [6] = system: BL21-DE3; remark: listed apart in the source
# [7] = system: BL21-DE3; remark: listed apart in the source
# [8] = Chemical stability of the compound in buffer assessed as compound hydrolysis after 8 hrs; type: physicochemical
# Summary of the method: (§2)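 Substrate autohydrolysis was followed in aqueous assay buffer at room temperature over time, up to at least 8 h.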
# [9] = Chemical stability of the compound in aqueous solution; type: physicochemical; conditions: buffer; summary of the method: as §2
smiles,measurement,setting,value
CC(C)C[C@@H](NC(=O)c1nc(Cl)c2ccccc2c1O)C(=O)O,Activity,[1],< 5%
same,Activity,[2],32%
CC(C)[C@H](NC(=O)c1nc(Cl)c2ccccc2c1O)C(=O)O,Activity,[1],16%
O=C(O)C[C@@H](NC(=O)c1nc(Cl)c2ccccc2c1O)C(=O)O,Activity,[1],< 5%
O=C(O)CC[C@H](NC(=O)c1nc(Cl)c2ccccc2c1O)C(=O)O,Activity,[1],< 5%
O=C(Cc1cccs1)N[C@@H]1C(=O)N2C(C(=O)O)=C(/C=C/c3ccc([N+](=O)[O-])cc3[N+](=O)[O-])CS[C@H]12,Km,[3],16 µM
same,kcat,[3],0.7 s⁻¹
same,Km,[4],8.1 µM
same,kcat,[4],14.9 s⁻¹
same,Km,[5],8.8 µM
same,kcat,[5],25.3 s⁻¹
same,Km,[6],55.7 µM
same,kcat,[6],2790 s⁻¹
same,Km,[7],7.2 µM
same,kcat,[7],226 s⁻¹
O=C(Cc1ccccc1)N[C@@H]1C(=O)N2C(C(=O)O)=C(COc3ccc4ccc(=O)oc4c3)C[S+]([O-])[C@H]12 (stereo partly specified),Stability,[8],Stable
same,Stability,[9],Stable
O=C(O)C[C@H](NC(=O)c1nc(Cl)c2ccccc2c1O)C(=O)O,Activity,[1],< 5%
O=C(N[C@H](Cc1c[nH]c2ccccc12)C(=O)O)c1nc(Cl)c2ccccc2c1O,Activity,[1],< 5%
CC(C)[C@@H](NC(=O)c1nc(Cl)c2ccccc2c1O)C(=O)O,Activity,[1],16%
CC(C)C[C@H](NC(=O)c1nc(Cl)c2ccccc2c1O)C(=O)O,Activity,[1],< 5%
same,Activity,[2],26%
O=C(O)CC[C@@H](NC(=O)c1nc(Cl)c2ccccc2c1O)C(=O)O,Activity,[1],< 5%
O=C(N[C@@H](Cc1c[nH]c2ccccc12)C(=O)O)c1nc(Cl)c2ccccc2c1O,Activity,[1],< 5%
O=C(Cc1ccccc1)N[C@@H]1C(=O)N2C(C(=O)O)=C(COc3ccc4ccc(=O)oc4c3)CS(=O)(=O)[C@H]12,Stability,[8],Stable
same,Stability,[9],Stable
